Source: PMC6598175 (ACS Central Science, 2019)

Assays:
ASPACDRAFT_127619 = molecular target: T1, ASPACDRAFT_127619 (Aspergillus aculeatus, UniProt A0A1L9WG58); experiment: Competitive ABP labeling by 8 against substrates, recombinant enzyme; assay type: binding, A. aculeatus
T1 sequence (A0A1L9WG58 23-338): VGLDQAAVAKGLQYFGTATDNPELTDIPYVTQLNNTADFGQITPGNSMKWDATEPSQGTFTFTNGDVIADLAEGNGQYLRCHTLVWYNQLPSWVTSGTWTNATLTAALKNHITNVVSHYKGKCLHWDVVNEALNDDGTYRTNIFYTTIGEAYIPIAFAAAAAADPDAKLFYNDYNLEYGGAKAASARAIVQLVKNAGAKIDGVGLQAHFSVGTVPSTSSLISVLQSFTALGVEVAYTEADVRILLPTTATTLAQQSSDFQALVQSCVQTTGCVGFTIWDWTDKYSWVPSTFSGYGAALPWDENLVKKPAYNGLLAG
Outline: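 Labeling of recombinant GH10 xylanase used 100 nM xylobiose Cy5 ABP for 10 min at room temperature, with competing substrates (e.g. polysaccharides) added. Loss of in-gel fluorescence with competitor concentration gave IC50. Assays were also repeated at 20 min, 37 °C, 1 μM ABP. Three or four technical replicates.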

[1] = molecular target: ∼30 kDa band (XlnC, β-xylanase) (Aspergillus niger, UniProt C5J411); experiment: ABP labeling of secretomes and competition by inhibitors; assay type: binding, A. niger; conditions: xylan-induced secretome preincubated with competitor, then ABP 8
Outline: (§1)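 A. niger N402 was grown in minimal medium with 50 mM (0.75% w/v) xylose or 1% w/v beechwood xylan as sole carbon source. Secretomes were sampled at days 1–9, brought to pH 4.5 with phosphate/citrate buffer and labeled unconcentrated with Cy5 ABPs. In competition runs, secretome was preincubated with competitor (e.g. 100 μM aziridine) before ABP. Bands were read by SDS-PAGE fluorescence scan.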

[2] = molecular target: T2, ∼130 kDa band (XlnD, β-xylosidase) (Aspergillus niger, UniProt O00089); experiment: as above; assay type: binding, A. niger
T2 sequence (O00089 27-804): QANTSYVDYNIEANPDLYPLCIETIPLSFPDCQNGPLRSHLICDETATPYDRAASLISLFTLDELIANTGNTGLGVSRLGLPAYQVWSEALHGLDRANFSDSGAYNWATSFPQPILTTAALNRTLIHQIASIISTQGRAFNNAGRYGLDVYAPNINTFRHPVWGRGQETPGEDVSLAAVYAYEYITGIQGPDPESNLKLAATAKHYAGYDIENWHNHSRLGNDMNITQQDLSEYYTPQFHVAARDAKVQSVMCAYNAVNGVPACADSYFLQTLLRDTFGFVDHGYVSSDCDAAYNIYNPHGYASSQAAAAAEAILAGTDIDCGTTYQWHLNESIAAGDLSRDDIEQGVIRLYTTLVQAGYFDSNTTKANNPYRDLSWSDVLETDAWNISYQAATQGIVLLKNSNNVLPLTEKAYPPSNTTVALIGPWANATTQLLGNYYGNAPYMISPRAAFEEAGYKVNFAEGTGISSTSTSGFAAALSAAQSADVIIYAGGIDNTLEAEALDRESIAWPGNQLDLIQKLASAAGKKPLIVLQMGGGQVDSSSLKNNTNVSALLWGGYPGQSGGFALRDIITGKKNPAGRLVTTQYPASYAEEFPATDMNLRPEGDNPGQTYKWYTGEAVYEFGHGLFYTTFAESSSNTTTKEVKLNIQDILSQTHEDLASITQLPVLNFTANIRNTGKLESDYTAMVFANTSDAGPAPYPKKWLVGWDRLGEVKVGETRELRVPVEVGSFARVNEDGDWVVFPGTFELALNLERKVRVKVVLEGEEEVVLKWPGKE
Outline: as §1

Cc1cc(=O)oc2cc(O[C@@H]3OC[C@@H](O[C@@H]4OC[C@@H](O)[C@H](O)[C@H]4O)[C@H](O)[C@H]3O)ccc12 [4MU-β-D-xylobioside]
IC50 (ASPACDRAFT_127619): 204 µM

OC[C@@H]1[C@@H](O)[C@H](O)[C@@H](O)[C@@H]2O[C@H]12 [Compound 22, cyclophellitol]
competition of ∼30 kDa band labeling by 8 [1]: No labeling inhibition | competition of ∼130 kDa band labeling by 8 ([2]; xylan-induced secretome preincubated with competitor, then ABP 8): No labeling inhibition

OC[C@@H]1[C@@H](O)[C@H](O)[C@@H](O)[C@@H]2N[C@H]12 [Compound 23, cyclophellitol aziridine]
competition of ∼130 kDa band labeling by 8 ([2]; preincubation with 100 μM competitor): some loss of intensity
